Data on 30 molecules can be found in ChEMBL document CHEMBL1121372, “Synthesis and antihypertensive activity of 5-amino-2-pyridinecarboxylic acid derivatives” (1980).

The source made the active and inactive calls. No cut-off for these calls is given here.

In assay [1] the test system is Rattus norvegicus. In words: Antihypertensive effect in spontaneously hypertensive rat (SHR), expressed as fall in blood pressure (BP) at 50 mg/kg dose given orally. The following applies: route oral. The class given is functional. In short, it runs like this: (§1)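 Male SHR, about 16 weeks old, with systolic pressure above 150 mmHg, held in restraint cages. Tail-cuff occlusion was raised to 250 mmHg and then lowered, after 1 h acclimation and at least 3 baseline readings. Dosing was by daily gavage in 3% cornstarch/5% PEG-400/Tween 80 for 2 or 4 days, with 4–6 rats per drug. Readings at 1, 2, 3 and 24 h; peak fall reported.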

Assay [2] concerns Rattus norvegicus. Nature of the assay: The compound was tested for antihypertensive effect in spontaneously hypertensive rat (SHR), expressed as fall in blood pressure (BP) at 25 mg/kg dose given orally. The class given is functional. The note with it: route oral. In short, it runs like this: as §1
In assay [3] the test system is Rattus norvegicus. Nature of the assay: The compound was tested for antihypertensive effect in spontaneously hypertensive rat (SHR), expressed as fall in blood pressure (BP) at 100 mg/kg dose given orally. The class given is functional. The following applies: route oral. A digest of the protocol: as §1
Assay [4] deals with Rattus norvegicus. Nature of the assay: The compound was tested for antihypertensive effect in spontaneously hypertensive rat (SHR), expressed as fall in blood pressure (BP) at 100 mg/kg dose given orally; Inactive. The class given is functional, organism-based. On the set-up: dose 100 mg/kg. A digest of the protocol: as §1
In assay [5] the test system is Rattus norvegicus. In words: The compound was tested for antihypertensive effect in spontaneously hypertensive rat (SHR), expressed as fall in blood pressure (BP) at 50 mg/kg dose given orally. The class given is functional. The note with it: route oral. In short, it runs like this:
as §1

Assay [6] deals with Canis familiaris. Nature of the assay: Antihypertensive activity in unanesthetized renal hypertensive dogs measured as mean Blood Pressure at 60 mg per kg dose after peroral administration on day 2. The class given is functional, Canis lupus familiaris. The following applies: route oral. In short, it runs like this: (§2)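 Renal hypertensive dogs, unanesthetized. Drug given orally once daily as solid in gelatin capsule. Blood pressure and heart rate read at 1.5, 3, 6 and 24 h after each dose. Value is the maximum change over the daily monitored session, mean ± SE. MBP in mm Hg, HR in beats/min, p < 0.05 flagged.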

Assay [7] deals with Canis familiaris. In words: Antihypertensive activity in unanesthetized renal hypertensive dogs measured as Heart Rate (HR) (beats/min) at 60 mg per kg dose after peroral administration on day1. The note with it: route oral. The class given is functional, Canis lupus familiaris. In short, it runs like this: as §2
Assay [8] deals with Canis familiaris. Nature of the assay: Antihypertensive activity in unanesthetized renal hypertensive dogs measured as Heart Rate (HR) (beats/min) at 60 mg per kg dose after peroral administration on day 3. The class given is functional, Canis lupus familiaris. The note with it: route oral. In short, it runs like this: as §2
Assay [9] has as its system Canis familiaris. Nature of the assay: Antihypertensive activity in unanesthetized renal hypertensive dogs measured as Heart Rate (HR) (beats/min) at 60 mg per kg dose after peroral administration on day 2. The note with it: route oral. The class given is functional, Canis lupus familiaris. In short, it runs like this: as §2
Assay [10] concerns Canis familiaris. In words: Antihypertensive activity in unanesthetized renal hypertensive dogs measured as mean Blood Pressure at 60 mg per kg dose after peroral administration on day1. The class given is functional, Canis lupus familiaris. The following applies: route oral. A digest of the protocol: as §2
Assay [11] has as its system Canis familiaris. Nature of the assay: Antihypertensive activity in unanesthetized renal hypertensive dogs measured as mean Blood Pressure at 60 mg per kg dose after peroral administration on day 3. The class given is functional, Canis lupus familiaris. The following applies: route oral. In short, it runs like this: as §2
The test system of assay [12] is Canis familiaris. In words: Antihypertensive activity in unanesthetized renal hypertensive dogs measured as mean Blood Pressure at 100 mg per kg dose after peroral administration on day1. The class given is functional, Canis lupus familiaris. The following applies: route oral. On the set-up: unit not given beside the values. In short, it runs like this: (§3)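 Renal hypertensive dogs, unanesthetized. Test compound given orally once daily as a solid in a gelatin capsule. Blood pressure was taken at 1.5, 3, 6 and 24 h after each daily dose. Activity is the maximum change in mean blood pressure or heart rate over each daily session. Values are mean ± SE, with significance marked at p < 0.05.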

The test system of assay [13] is Canis familiaris. In words: Antihypertensive activity in unanesthetized renal hypertensive dogs measured as mean Blood Pressure at 100 mg per kg dose after peroral administration on day 3 (p<0.05). The class given is functional, Canis lupus familiaris. The note with it: route oral. A digest of the protocol:
as §3

For assay [14], the system named is Canis familiaris. In words: Antihypertensive activity in unanesthetized renal hypertensive dogs measured as Heart Rate (HR) (beats/min) at 100 mg per kg dose after peroral administration on day 3. The class given is functional, Canis lupus familiaris. The note with it: route oral. In short, it runs like this: as §3
Assay [15] concerns Canis familiaris. Nature of the assay: Antihypertensive activity in unanesthetized renal hypertensive dogs measured as Heart Rate (HR) (beats/min) at 100 mg per kg dose after peroral administration on day1. The following applies: route oral. The class given is functional, Canis lupus familiaris. A digest of the protocol:
as §3

The subject of assay [16] is Canis familiaris. In words: Antihypertensive activity in unanesthetized renal hypertensive dogs measured as HeartHeart Rate (HR) (beats/min) at 100 mg per kg dose after peroral administration on day 4 ((p<0.05). The class given is functional, Canis lupus familiaris, Heart. The note with it: route oral. A digest of the protocol: as §3
Assay [17] concerns Canis familiaris. Nature of the assay: Antihypertensive activity in unanesthetized renal hypertensive dogs measured as Heart Rate (HR) (beats/min) at 100 mg per kg dose after peroral administration on day 2. The class given is functional, Canis lupus familiaris. The note with it: route oral. A digest of the protocol:
as §3

In assay [18] the test system is Canis familiaris. Nature of the assay: Antihypertensive activity in unanesthetized renal hypertensive dogs measured as mean Blood Pressure at 100 mg per kg dose after peroral administration on day 4 (p<0.05). The class given is functional, Canis lupus familiaris. The note with it: route oral. A digest of the protocol: as §3
The subject of assay [19] is Canis familiaris. Nature of the assay: Antihypertensive activity in unanesthetized renal hypertensive dogs measured as mean Blood Pressure at 100 mg per kg dose after peroral administration on day 2. The class given is functional, Canis lupus familiaris. The note with it: route oral. A digest of the protocol: as §3
The test system of assay [20] is Canis familiaris. In words: Antihypertensive activity in unanesthetized renal hypertensive dogs measured as Heart Rate (HR) (beats/min) at 100 mg per kg dose after peroral administration on day 4. The class given is functional, Canis lupus familiaris. The note with it: route oral. In short, it runs like this:
as §3

Assay [21] concerns Canis familiaris. Nature of the assay: Antihypertensive activity in unanesthetized renal hypertensive dogs measured as mean Blood Pressure at 100 mg per kg dose after peroral administration on day 2 (p<0.05). The note with it: route oral. The class given is functional, Canis lupus familiaris. In short, it runs like this:
as §3

The subject of assay [22] is Canis familiaris. Nature of the assay: Antihypertensive activity in unanesthetized renal hypertensive dogs measured as Heart Rate (HR) (beats/min) at 100 mg per kg dose after peroral administration on day 2 (p<0.05). The class given is functional, Canis lupus familiaris. The following applies: route oral. In short, it runs like this:
as §3

Assay [23] concerns Canis familiaris. In words: Antihypertensive activity in unanesthetized renal hypertensive dogs measured as mean Blood Pressure at 100 mg per kg dose after peroral administration on day 4 ((p<0.05). The class given is functional, Canis lupus familiaris. The following applies: route oral. A digest of the protocol: as §3

In the case of `CN(Cc1cccc(Oc2ccccc2)c1)c1ccc(C(=O)O)nc1`, the BP in assay [1] is reported as >20 mmHg. For `COC(=O)c1ccc(N(C)Cc2cccc(Cl)c2)cn1`, the BP in assay [1] is reported as >20 mmHg.

Consider `CN(Cc1cccc(Cl)c1)c1ccc(C(N)=O)nc1`, for which, in assay [2], the BP is recorded as <20 mmHg. Consider `O=C(O)c1ccc(NCc2cccnc2)cn1`, for which the BP in [3] is on record as <20 mmHg. With `O=C(Nc1ccc(C(=O)O)nc1)c1ccccc1`, in [3], the BP is recorded as >20 mmHg. As for `O=C(O)c1ccc(NS(=O)(=O)c2ccc(Cl)cc2)cn1`, in assay [4], the BP result is “inactive”.

In the case of `CC(C)(C)c1ccc(CNc2ccc(C(=O)O)nc2)cc1`, the BP in assay [1] is <20 mmHg. As for `O=C(O)c1ccc(NCc2ccc(F)cc2)c[n+]1[O-]`, in assay [1], the BP was >20 mmHg. Take `CN(Cc1cccc(Br)c1)c1ccc(C(=O)O)nc1`: the BP in assay [1] is listed as >40 mmHg.

`O=C(O)c1ccc(NCc2ccc(C(F)(F)F)cc2)cn1`: in assay [1], the BP is listed as >40 mmHg. `O=C(O)c1ccc(NCc2ccccc2Cl)cn1`: in assay [3], the BP is >60 mmHg.

Regarding `O/N=C/c1ccc(NCc2ccc(F)cc2)cn1`, the BP in assay [1] is <20 mmHg. With `CN(Cc1ccc(Cl)c(Cl)c1)c1ccc(C(=O)O)nc1`, the BP in [1] is >60 mmHg. Consider `CC(Nc1ccc(C(=O)O)nc1)c1ccc(F)cc1` (stereo not drawn), for which the BP in assay [5] is >40 mmHg. `COC(=O)c1ccc(NCc2ccc(Cl)cc2)cn1`: the BP in assay [3] is on record as >60 mmHg. On to `COc1ccc(CNc2ccc(C(=O)O)nc2)cc1F`, for which the BP in [1] is >20 mmHg. For `CCCCS(=O)(=O)Nc1ccc(C(=O)O)nc1`, in [4], the BP result was “inactive”.

Take `CCCCc1ccc(C(=O)O)nc1` [FUSARIC ACID]: the MBP is reported as -45 in assay [6], -50 in [10] and -30 in [11]. The HR in assay [7] stood at 32; in assay [8] it was 33; in assay [9] it was 35. The BP in assay [3] is reported as >60 mmHg. On to `O=C(O)c1ccc(NCc2ccccc2F)cn1`, for which the BP in [1] is reported as >40 mmHg. In the case of `COc1cccc(CN(C)c2ccc(C(=O)O)nc2)c1`, the BP in assay [1] was >20 mmHg. On to `O=C(O)c1ccc(NCc2cccc(F)c2)cn1`, for which the MBP in [12] is on record as -30; in assay [13], -56; in [18] it was -51; in [19], -46. Besides, the HR in assay [14] was 51; in assay [16] it was 44; in assay [17] it was 78. Besides, the “Maximum change in heart rate” value in assay [15] was 35. For the same molecule, the BP in [1] is given as >60 mmHg. Take `CCOC(=O)Nc1ccc(C(=O)OC)nc1`: in [4], the BP result is “inactive”. Consider `NNC(=O)c1ccc(NCc2ccc(F)cc2)cn1`, for which the BP in assay [1] is given as >40 mmHg. Consider `O=Cc1ccc(NCc2cccc(Cl)c2)cn1`, for which the BP in assay [1] is >20 mmHg. For `O=C(O)c1ccc(NCc2ccc(F)cc2)cn1`, the HR in assay [20] stood at 41; in assay [14], 52; in [22] it was 60. For the same molecule, the BP in [2] was >60 mmHg; in assay [1], > 60 mmHg. For the same molecule, the MBP is reported as -69 in [12], -49 in assay [13], -41 in assay [21] and -48 in assay [23]. In [15], this molecule had a Maximum change in heart rate of 37. On to `O=Cc1ccc(NCc2ccc(F)cc2)cn1`, for which, in [1], the BP was >80 mmHg. Turning to `O=C(O)c1ccc(NCc2cc(Cl)cc(Cl)c2)cn1`, the BP in assay [1] is given as >60 mmHg. In the case of `CN(Cc1cccc(Cl)c1)c1ccc(CO)nc1`, the BP in assay [1] is recorded as >40 mmHg. For the molecule `CC(Nc1ccc(C(=O)O)nc1)c1ccccc1` (stereo not drawn), the BP in assay [1] is >80 mmHg. As to `O=C(O)c1ccc(NCc2ccncc2)cn1`, the BP in [1] is given as >20 mmHg.
